# Screening data deposited in PubChem by several laboratories.
# A selection: hits, their analogues and other compounds. The true share with any hit is near 4.8%.
# HSF1 inhib = HSF1 inhibitors in luciferase reporter cells, primary screen, cell-based, NIH3T3, luminescence | NIH3T3-HGL HSE-luciferase, MG132-induced, luminescence 8 h; active compounds read low | activity change, negative = inhibition, % at 7.5 µM (by protocol) | 0.77% of 300,000 active | AID 2098, 2009;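 active = more than half of replicate wells show activity change below -50%, luminescence cut by over half; inconclusive = some wells, but at most half, below -50%; inactive = no replicate well below -50%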;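 note: luciferase reports HSF-1 transcriptional activity via heat shock element; 0% = median of DMSO wells and -100% = zero luminescence signal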
# T cruzi inh = inhibitors of intracellular T. cruzi growth, primary screen, luminescence, NIH3T3 host cells; AID 1885, 2009; 1.4% of 300,000 active; T. cruzi beta-gal in NIH3T3, 90 h; inhibition, % (concentration not given with the values);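 active = mean inhibition across valid replicates above about 55%, limit read from the data; inconclusive = mean below that limit but half or more replicates reach it; inactive = mean below it, under half of replicates reach it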;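 note: signal also drops with host cell toxicity which is not excluded here; 0% = plate median of DMSO wells and 100% = zero luminescence signal; higher percent means less beta-gal luminescence so fewer parasites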
#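 Assay system: NIH/3T3 fibroblasts plus reporter T. cruzi. Amount: NIH/3T3 cells, 5,000 per well. Buffer or medium: DMEM, 2% fetal bovine serum. Doses: compound pinned at 50 nL/well, DMSO. Schedule: ≥90 h infection period, 3 h prior cell attachment. Signal: luminescent β-galactosidase signal after 60 min lysis. Read-out: parasite load inhibition, %.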
# Jurkat NFkB inh = inhibitors of induced NF-kB luciferase reporter, primary screen, TCR NF-kB activation inhibitor project, cell-based, luminescence, uHTS; AID 435003, 2010; 0.53% of 330,000 active; inhibition, % at 4 µM; Jurkat, PMA/ionomycin-induced NF-kB luciferase reporter; in the data active = inhibition above about 50%
# 697 NFkB inh = inhibitors of PMA/ionomycin-induced NF-kB reporter, 697 cells, primary screen, B-cell NF-kB inhibitor project, cell-based, luminescence, uHTS | 0.33% of 330,000 active | 697 B-cell NF-kB luciferase reporter, 16 h | inhibition, % at 4 µM; in the data active = inhibition above about 35%
# HSF-1 act = HSF-1 activators, primary screen, NIH3T3-HGL cells, MG132 stress, luminescence, single point. NIH3T3-HGL HSF-1 luciferase reporter, 8 h; 100% = twice DMSO control signal. activation, % at 9 µM. 1.7% of 300,000 active;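 active = mean replicate activation of at least 50% with a set share of replicates each reaching 50%; inconclusive = only one of those two conditions met; inactive = mean below 50% and too few replicates reaching it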;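 note: 0% = median of the neutral control wells and 100% = twice that signal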
# GPR7 antag = GPR7 receptor antagonists, primary screen, cell-based, fluorescence, single concentration | GPR7-expressing cells, fluorescence antagonist assay | inhibition, % at 4.4 µM | 1.1% of 290,000 active | AID 1861, 2009; in the data active = inhibition above about 16%, passing the limit was not always enough;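 note: cells stimulated with the agonist NPW; 0% = agonist with vehicle and 100% = vehicle without agonist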
# Target sequence (P48145 whole entry, looked up): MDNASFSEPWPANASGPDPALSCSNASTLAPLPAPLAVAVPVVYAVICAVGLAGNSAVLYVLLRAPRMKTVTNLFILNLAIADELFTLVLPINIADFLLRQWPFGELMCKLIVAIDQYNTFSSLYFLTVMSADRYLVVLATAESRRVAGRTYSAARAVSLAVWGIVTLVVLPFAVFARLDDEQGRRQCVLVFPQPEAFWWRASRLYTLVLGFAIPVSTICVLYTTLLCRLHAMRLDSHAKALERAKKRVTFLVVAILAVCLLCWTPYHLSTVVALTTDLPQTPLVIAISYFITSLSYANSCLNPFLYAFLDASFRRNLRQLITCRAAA
# * marks the source's active call; other numbers are inactive results; ? = inconclusive; nt = no result shown.
SMILES,HSF1 inhib,T cruzi inh,Jurkat NFkB inh,697 NFkB inh,HSF-1 act,GPR7 antag
COC(=O)CN1C(=O)COc2ccc(S(=O)(=O)N3CCCCCC3)cc21,-1.2,6.9,10.5,11.1,2.4,3.5
Cc1ccc(/C=N/N2C(=O)c3ccccc3NC2c2ccc(C)cc2)cc1 (stereo not drawn),28.8,-27.0,-43.0,-73.5,55.1*,1.2
CCN(CC)CCCNC(=O)Cn1nc([N+](=O)[O-])c(Cl)c1C,-14.3,14.2,6.6,8.2,2.4,0.2
O=C(CN1CCN(c2cccc(Cl)c2)CC1)Nc1ccc([N+](=O)[O-])cc1C(=O)Nc1ccccc1F,-18.9,64.9*,12.9,12.7,-15.1,-13.0
CC1CCN(C(=O)Cn2c(=O)n(CCCC(=O)NCc3ccco3)c(=O)c3sccc32)CC1,-0.3,7.5,8.5,20.6,4.5,-2.7
CC(=C/C(=O)O)/C=C/c1ccc([N+](=O)[O-])cc1,nt,nt,nt,nt,nt,-4.1
Cc1ccccc1Nc1ncnc2c1cnn2C,-6.2,-13.3,2.1,5.7,-10.0,-19.1
CCOc1ccc(/C(O)=C2/C(=O)C(=O)N(CCCN3CCOCC3)C2c2ccc(F)cc2)cc1C (stereo not drawn),3.7,19.1,-3.3,-4.3,-4.6,-0.3
O=C1/C(=C/c2ccccc2Cl)SC(=S)N1CCC(=O)N1CCCCC1CCO (stereo not drawn),39.2,-7.9,19.2,2.9,68.3*,12.6
Cc1cccc(-c2cccc(NC(=O)C3CCCN(C(=O)c4cccnc4)C3)c2)c1 (stereo not drawn),20.8,8.6,-0.6,1.8,66.6*,12.9
O=C(N/N=C/c1ccco1)c1ccc(NC(=O)c2ccc(Cl)cc2)cc1,-6.5,-3.2,-15.4,4.7,-9.2,4.9
Cc1ccc(C2NC(=O)c3ccccc3N2)s1 (stereo not drawn),46.2,-10.0,-24.3,-41.7,66.9*,14.7
N#Cc1c(-c2ccc3c(c2)OCO3)cc[nH]c1=O,-8.8,-11.3,8.4,9.1,0.6,-11.2
Cc1ccccc1NC(=S)c1nc2ccccc2[nH]1,33.4,31.2,nt,nt,67.0*,-4.8
Cc1ccc(-c2nnc(Nc3ccc(CC(N)=O)cc3)c3ccccc23)cc1,2.0,60.1*,32.5,5.2,27.6,-5.4
CC1(C)CC2CC(C)(CN2C(=O)CCCN2C(=O)c3ccccc3C2=O)C1 (stereo not drawn),-56.6*,2.8,15.0,-9.3,-68.6,-2.8
COc1cc(CN2CCN(c3cccc(C)c3C)CC2)cc(OC)c1O,-64.6*,-10.2,-6.1,4.4,-73.7,13.4
O=c1[nH]c(CSc2ccccn2)nc2ccccc12,34.5,-6.7,-84.2,-74.7,75.0*,3.4
CCOC(=O)N1CCN(C(=O)C(NC(=O)c2ccc(C(C)(C)C)cc2)C(C)C)CC1 (stereo not drawn),nt,nt,-14.1,2.0,nt,nt
Cn1c(N2CCOCC2)nc(-c2ccccc2)c1-c1ccccc1,-71.1*,0.9,-13.7,-23.3,-76.9,19.0
COc1ccc(-n2nc(C(=O)NCC(=O)N3CCOCC3)c3ccccc3c2=O)cc1Cl,13.1,-1.3,-3.7,9.6,56.2*,-5.8
CCOC(=O)N1CCN(C(=O)CNC(=O)c2ccc(Br)o2)CC1,6.7,-0.2,-7.8,-0.1,29.4,-15.8
S=C(Nc1ccc(Cl)cc1)c1nc2ccccc2[nH]1,-0.8,47.0,9.1,-27.6,14.1,-4.8
CCCc1sc(N/N=C/c2ccccn2)nc1-c1ccc(Br)cc1,-7.3,65.5*,-49.3,-89.4,-10.2,-13.8
COC(=O)C1CCN(C(=O)c2sc3nc(-c4ccccc4)cn3c2C)CC1,-72.0*,10.5,-5.4,0.0,-78.2,-8.2
CC(C)NC(=O)CSc1nc(N)c(-c2ccccc2)c(=O)[nH]1,12.4,-5.2,7.2,16.6,1.0,-11.2
O=C(CN1C(=O)c2ccccc2S1(=O)=O)c1cccc(Br)c1,-35.4,-5.5,-2.0,34.2,-35.9,-7.0
